{"source": "paper PMC9057764", "about": "(RSC Advances, 2020)", "key": {"[1]": {"tested_on": "CCRF-CEM", "assay": "NCI five-dose screen, leukemia", "assay_type": "cell-based", "conditions": "Homo sapiens", "outline": "(§1)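 This was the NCI five-dose screen on the 60-cell-line human cancer panel, covering nine tumour types. It was given to compounds that met the single-dose criteria. GI50 is the concentration giving 50% growth inhibition, TGI the concentration giving 100% growth inhibition, and LC50 the concentration giving 50% lethality. MG-MID is the mean over all cell lines tested.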"}, "[2]": {"tested_on": "K-562", "assay": "NCI five-dose screen, leukemia", "assay_type": "cell-based", "conditions": "Homo sapiens, K562", "outline": "as §1"}, "[3]": {"tested_on": "MOLT-4", "assay": "NCI five-dose screen, leukemia", "assay_type": "cell-based", "conditions": "Homo sapiens", "outline": "as §1"}, "[4]": {"tested_on": "RPMI-8226", "assay": "NCI five-dose screen, leukemia", "assay_type": "cell-based", "conditions": "Homo sapiens", "outline": "as §1"}, "[5]": {"tested_on": "SR", "assay": "NCI five-dose screen, leukemia", "assay_type": "cell-based", "conditions": "Homo sapiens", "outline": "as §1"}, "[6]": {"tested_on": "COLO 205", "assay": "NCI five-dose screen, colon cancer", "assay_type": "cell-based", "conditions": "Homo sapiens", "outline": "as §1"}, "[7]": {"tested_on": "HCC-2998", "assay": "NCI five-dose screen, colon cancer", "assay_type": "cell-based", "conditions": "Homo sapiens", "outline": "as §1"}, "[8]": {"tested_on": "HCT-116", "assay": "NCI five-dose screen, colon cancer", "assay_type": "cell-based", "conditions": "Homo sapiens", "outline": "as §1"}, "[9]": {"tested_on": "HCT-15", "assay": "NCI five-dose screen, colon cancer", "assay_type": "cell-based", "conditions": "Homo sapiens, HCT-15", "outline": "as §1"}, "[10]": {"tested_on": "HT29", "assay": "NCI five-dose screen, colon cancer", "assay_type": "cell-based", "conditions": "Homo sapiens, HT-29", "outline": "as §1"}, "[11]": {"tested_on": "KM12", "assay": "NCI five-dose screen, colon cancer", "assay_type": "cell-based", "conditions": "Homo sapiens, KM12", "outline": "as §1"}, "[12]": {"tested_on": "SW-620", "assay": "NCI five-dose screen, colon cancer", "assay_type": "cell-based", "conditions": "Homo sapiens, SW-620", "outline": "as §1"}, "[13]": {"tested_on": "CCRF-CEM", "assay": "NCI single dose", "assay_type": "cell-based", "conditions": "Homo sapiens, read-out: percent growth inhibition", "outline": "(§2)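 This was the NCI primary screen: test compound at one concentration of 10 μM against the 60-cell-line human cancer panel, covering leukemia, NSCLC, melanoma, colon, CNS, ovarian, renal, prostate and breast lines. The read-out was percent growth inhibition for each cell line. Compounds meeting the threshold went on to the five-dose screen.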"}, "[14]": {"tested_on": "K-562", "assay": "NCI single dose", "assay_type": "cell-based", "conditions": "Homo sapiens, K562, read-out: percent growth inhibition", "outline": "as §2"}, "[15]": {"tested_on": "MOLT-4", "assay": "NCI single dose", "assay_type": "cell-based", "conditions": "Homo sapiens, MOLT-4, read-out: percent growth inhibition", "outline": "as §2"}, "[16]": {"tested_on": "SR", "assay": "NCI single dose", "assay_type": "cell-based", "conditions": "Homo sapiens, read-out: percent growth inhibition", "outline": "as §2"}, "[17]": {"tested_on": "HCC-2998", "assay": "NCI single dose", "assay_type": "cell-based", "conditions": "Homo sapiens, HCC 2998, read-out: percent growth inhibition", "outline": "as §2"}, "[18]": {"tested_on": "HCT-116", "assay": "NCI single dose", "assay_type": "cell-based", "conditions": "Homo sapiens, HCT-116, read-out: percent growth inhibition", "outline": "as §2"}, "[19]": {"tested_on": "HCT-15", "assay": "NCI single dose", "assay_type": "cell-based", "conditions": "Homo sapiens, HCT-15, read-out: percent growth inhibition", "outline": "as §2"}, "[20]": {"tested_on": "HT29", "assay": "NCI single dose", "assay_type": "cell-based", "conditions": "Homo sapiens, HT-29, read-out: percent growth inhibition", "outline": "as §2"}, "[21]": {"tested_on": "KM12", "assay": "NCI single dose", "assay_type": "cell-based", "conditions": "Homo sapiens, KM12, read-out: percent growth inhibition", "outline": "as §2"}, "[22]": {"tested_on": "SW-620", "assay": "NCI single dose", "assay_type": "cell-based", "conditions": "Homo sapiens, SW-620, read-out: percent growth inhibition", "outline": "as §2"}, "[23]": {"tested_on": "60 cancer cell lines", "assay": "NCI single dose", "assay_type": "cell-based, human", "outline": "as §2"}, "[24]": {"tested_on": "panel of 60 cell lines", "assay": "NCI five-dose screen, whole panel", "assay_type": "cell-based", "conditions": "Homo sapiens", "outline": "as §1"}, "[25]": {"assay": "Cytotoxicity in normal cells", "assay_type": "cell-based, human", "conditions": "human, WI-38 normal fibroblasts", "outline": "(§3)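 Normal human WI-38 fibroblasts were exposed to a concentration series of test compound, with doxorubicin as positive control and three wells per concentration. IC50 came from dose–response curves averaged over two parallel experiments and is given as mean ± SEM versus untreated cells. Selectivity index = WI-38 IC50 / median GI50 from the NCI cancer panel.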"}, "[26]": {"tested_on": "human normal fibroblasts (WI-38)", "assay": "Cytotoxicity in normal cells", "assay_type": "cell-based", "conditions": "SI = WI-38 IC50/median GI50", "outline": "as §3"}, "[27]": {"tested_on": "p53", "assay": "Gene expression by real time PCR in HepG2", "assay_type": "cell-based", "conditions": "Homo sapiens, HepG2, 8 h, read-out: p53 expression, fold induction from untreated cells", "outline": "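HepG2 cells treated with test compound; p53 transcript measured within a panel that also covered cdk1, caspase 3, topoII and txnrd1, and expressed relative to untreated cells. Values given as mean ± SEM of two independent experiments, with significance set at p < 0.05 versus untreated cells.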"}, "[28]": {"tested_on": "cyclin-dependent kinase 1 (cdk1)", "assay": "Gene expression by real time PCR in HepG2", "assay_type": "cell-based", "conditions": "HepG2, approximate value in text"}, "[29]": {"tested_on": "topoisomerase II (topoII)", "assay": "Gene expression by real time PCR in HepG2", "assay_type": "cell-based", "conditions": "HepG2, approximate value in text"}, "[30]": {"tested_on": "topoisomerase II (Topo II)", "assay": "Topo II concentration in HepG2 cells, sandwich ELISA", "assay_type": "cell-based", "conditions": "HepG2, IC50 concentrations, 8 hours, ELISA (Fig. 5A)", "outline": "(§4)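 HepG2 cells were treated with test compound, with doxorubicin as reference. Cellular p38 MAPK and Topo II protein concentrations were then measured with commercial sandwich ELISA kits. Each compound had three wells, and the experiment was run twice. Values are mean ± SEM, with significance tested against untreated cells.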"}, "[31]": {"tested_on": "p38 mitogen-activated protein kinase (MAPK)", "assay": "MAPK concentration in HepG2 cells, sandwich ELISA", "assay_type": "cell-based", "conditions": "HepG2, IC50 concentrations, 8 hours, ELISA (Fig. 5C)", "outline": "as §4"}, "[32]": {"tested_on": "cleaved caspase-3", "assay": "Active cleaved caspase 3 activity in HepG2 cells", "assay_type": "cell-based"}, "[33]": {"tested_on": "HL-60 (TB)", "assay": "cells", "conditions": "Homo sapiens"}}, "note": "Entries after “also recorded” stand apart in the source; their conditions may differ. Read-outs that look alike come from different tables or passages of the source.", "data": [{"compound": "COc1cc(-c2ccc(-c3ccc(C(=N)N)nc3)s2)cc(OC)c1OC.Cl", "note": "[Compound 4c, 5-[5-(3,4,5-Trimethoxyphenyl)thiophen-2-yl]picolinamidine hydrochloride salt]", "values": [{"measurement": "GI50", "setting": "[1]", "result": 2.49, "unit": "µM"}, {"measurement": "GI50", "setting": "[2]", "result": 1.39, "unit": "µM"}, {"measurement": "GI50", "setting": "[3]", "result": 2.53, "unit": "µM"}, {"measurement": "GI50", "setting": "[4]; RPMI-8226", "result": 1.67, "unit": "µM"}, {"measurement": "CC50", "setting": "[4]; RPMI-8226, read-out: LC50", "result": 9.4, "unit": "µM"}, {"measurement": "GI50", "setting": "[5]", "result": 2.48, "unit": "µM"}, {"measurement": "GI50", "setting": "[6]; COLO 205", "result": 1.6, "unit": "µM"}, {"measurement": "CC50", "setting": "[6]; COLO 205, read-out: LC50", "result": 6.66, "unit": "µM"}, {"measurement": "GI50", "setting": "[7]; HCC 2998", "result": 2, "unit": "µM"}, {"measurement": "CC50", "setting": "[7]; HCC 2998, read-out: LC50", "result": 7.61, "unit": "µM"}, {"measurement": "GI50", "setting": "[8]; HCT-116", "result": 1.47, "unit": "µM"}, {"measurement": "CC50", "setting": "[8]; HCT-116, read-out: LC50", "result": 5.6, "unit": "µM"}, {"measurement": "GI50", "setting": "[9]", "result": 2.18, "unit": "µM"}, {"measurement": "GI50", "setting": "[10]", "result": 1.37, "unit": "µM"}, {"measurement": "GI50", "setting": "[11]", "result": 2.78, "unit": "µM"}, {"measurement": "GI50", "setting": "[12]", "result": 2.09, "unit": "µM"}, {"measurement": "inhibition at 10 µM", "setting": "[13]", "result": 89.1, "unit": "%"}, {"measurement": "inhibition at 10 µM", "setting": "[14]", "result": 94.4, "unit": "%"}, {"measurement": "inhibition at 10 µM", "setting": "[15]", "result": 76.2, "unit": "%"}, {"measurement": "inhibition at 10 µM", "setting": "[16]", "result": 93.7, "unit": "%"}, {"measurement": "inhibition at 10 µM", "setting": "[17]", "result": 87.9, "unit": "%"}, {"measurement": "inhibition at 10 µM", "setting": "[18]", "result": 99, "unit": "%"}, {"measurement": "inhibition at 10 µM", "setting": "[19]", "result": 78.6, "unit": "%"}, {"measurement": "inhibition at 10 µM", "setting": "[20]", "result": 85.8, "unit": "%"}, {"measurement": "inhibition at 10 µM", "setting": "[21]", "result": 50.9, "unit": "%"}, {"measurement": "inhibition at 10 µM", "setting": "[22]", "result": 70.8, "unit": "%"}, {"measurement": "GI% values, range over cell lines", "setting": "[23]; 10 μM, range over the leukemia and colon cancer cell lines of Table 2", "result": "50.93 to 99.05", "unit": "%"}, {"measurement": "inhibition at 10 µM", "setting": "[23]; Homo sapiens, read-out: Mean percent growth inhibition (MPGI)", "result": 52.6, "unit": "%"}, {"measurement": "GI50", "setting": "[24]; read-out: GI50, range over cell lines", "result": "1.37 to 2.78", "unit": "µM"}, {"measurement": "GI50", "setting": "[24]; read-out: Median GI50 (MG-MID)", "result": 2.39, "unit": "µM"}, {"measurement": "CC50", "setting": "[24]; read-out: Median LC50 (MG-MID)", "result": 19.5, "unit": "µM"}, {"measurement": "IC50 at 48 h", "setting": "[25]", "result": "51.3 ± 9", "unit": "µM"}, {"measurement": "selectivity index (SI)", "setting": "[26]", "result": 21.5}, {"measurement": "fold induction at 0.1 µM", "setting": "[27]", "result": "1.18 ± 0.1"}, {"measurement": "magnitude of downregulation of cdk1 expression", "setting": "[28]", "result": "~70", "unit": "%"}, {"measurement": "magnitude of downregulation of topoII expression", "setting": "[29]", "result": "~70", "unit": "%"}, {"measurement": "effect on concentration of Topo II protein", "setting": "[30]", "result": "significant reduction; also recorded: significantly downregulate"}, {"measurement": "effect on concentration of MAPK protein", "setting": "[31]", "result": "significant reduction"}, {"measurement": "effect on activity of cleaved active caspase 3", "setting": "[32]; HepG2 (Fig. 5B)", "result": "devoid of any effect"}, {"measurement": "increase in cleaved caspase 3 enzyme activity", "setting": "[32]; HepG2, did not achieve statistical significance (Fig. 5B)", "result": "~60", "unit": "%"}, {"measurement": "GI50", "setting": "[33]; HL-60", "result": 1.87, "unit": "µM"}, {"measurement": "CC50", "setting": "[33]; HL-60, read-out: LC50", "result": 9.44, "unit": "µM"}]}, {"compound": "COc1cccc2c1C(=O)c1c(O)c3c(c(O)c1C2=O)C[C@@](O)(C(=O)CO)C[C@@H]3O[C@H]1C[C@H](N)[C@H](O)[C@H](C)O1", "note": "[Dox, Doxorubicin, reference compound]", "values": [{"measurement": "IC50 at 48 h", "setting": "[25]", "result": "2.9 ± 0.8", "unit": "µM"}, {"measurement": "fold induction at 0.1 µM", "setting": "[27]", "result": "3.14 ± 0.81"}, {"measurement": "effect on concentration of Topo II protein", "setting": "[30]", "result": "significantly downregulate"}]}]}
